Measurements taken from the EternaBench riboswitch data.

Test system: MS2 coat protein
Assay: apparent Kd, MS2 coat protein; higher = weaker binding; RNA-MaP array; FMN 200 µM where present
Method in brief: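 Two titrations, one without ligand and one with constant ligand, were run with SNAP-549-labelled MS2 coat protein from 0.7 or 1.5 nM, doubling to 3 µM. The targets were designs transcribed by stalled E. coli RNA polymerase on Illumina sequencing-chip clusters, in 100 mM Tris-HCl pH 7.5, 80 mM KCl, 4 mM MgCl2, BSA, DTT, yeast tRNA and Tween-20. The apparent Kd is the median of filtered per-cluster binding-curve fits, with green signal normalised to red-channel RNA signal and control-cluster median Fmax.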

[1] = designed as: OFF switch for flavin mononucleotide, no ligand
[2] = ligand present: flavin mononucleotide, designed as: OFF switch for flavin mononucleotide
[3] = designed as: ON switch for flavin mononucleotide, no ligand
[4] = ligand present: flavin mononucleotide, designed as: ON switch for flavin mononucleotide

Sequence	apparent Kd [1] [nM]	apparent Kd [2] [nM]	apparent Kd [3] [nM]	apparent Kd [4] [nM]
UUCCUGUCAGGAUAUGACUAGAUGCACGUUAGUGUGUUUACUUAGAAGGGACAUGAGGAUCACCCAUGUAGUCC	36.2	33		
UUUUUGUCAGGAUAUCGUGCAUACAACGAAAGUUCUAUGUGCGAGAAGGGACAUGAGGAUCACCCAUGUUACGG	109	371		
UUUUAACAUGAGGAUCACCCAUGUGAGGAUAUCGAAAUUUAUAUUAAUAUUAAUUAAUCGAGAAGGCACAUUUU	106	113		
AAGUUUGUACGAGGAUAUCAGUUGUAUCUAAAUUCAACAUGAGGAUCACCCAUGUUGCAAUAGGGUGAGAAGGCGUGUGGGCAA			44.6	37.9
CCGAUGAUAGGACAGGAUAUGACUGUCGUCACAUGAGGAUCACCCAUGUCCCGGCAAUGCCACCGUUAGAAGGGUCCUAUCUCGG			13.1	13
CGUUAUUCAGGAUAUGGCGUGUUAUACAUGAGGAUCACCCAUGUAGAUCCUGGUUAGGCCUCAGAAGGGAAUGUUC	43.7	37.8		
CGCUAAGAGAACUAUUCGAGAAGACAUGAGGAUCACCCAUGUAGAAGGACAACGGAAUAAACGUUGUAGGAUAUACACUUAGCG	9.36	8.97		
AGUCGGAGCAGAGGAUAUUACAUGAGGAUCACCCAUGUAAUAAGAUCAAGCUGGAAACAGCAAUGUAAGAAGGCUGCUCCGACA	16.3	45.6		
GAAAACCAAGGAUAUACAUGAGGAUCACCCAUGUAGGUUGGGACGCCAUAAAGGCGAUGUAGAAGGUGGGAAAA	21.9	33.6		
UUUUUUUUAGUAAGGAUAUGAUGCAGGAAACUGCGUCAGAAGGUACAUGAGGAUCACCCAUGUUAAUUUUUUUU	17.2	22.4		
AGAUAAUAGCAGAAGGGCCAUGGACAUGAGGAUCACCCAUGUAACGGUGGACUCAUUUGUGAAGGGCAGGAUAUGCAAUAAAGA	160	13.4		
UGAGUGCGUGUUAGGAUAUGGUUUGGUGUUUCGGGCUAGAAGGGACAUGAGGAUCACCCAUGUAAUUGGCGGGU	253	250		
UUGCCUCAGAACAUGAGGAUCACCCAUGUGCUGCGGGCAACGUAGGAUAUGAUGGUAUUAUACCGUCAGAAGGAUGAUGGUACU			5.59	5.2
ACAUUGCGAGGAUAUACAUGAGGAUCACCCAUGUGGUAGUGGAUACGGUAGGGCUAGUGUAGAAGGUGUCAUGG	128	103		
CCGGAAGUACAGGAUAUAGGAGUCGAUAGACUCCUAGAAGGGUAUACAUGAGGAUCACCCAUGUGUCCUACCGG	29.6	33.4		
GCUAUCGAUGUAGGAUAUGAUAUAGAAACUAUGUCAGAAGGACAUGAGGAUCACCCAUGUCAAUGGAUGGAGAGAAGAGAUGGC	26.7	52.5		
UUCCGACAUGAGGAUCACCCAUGUAAGGAUAUGUAUCCUUCGGCCCGAACCAGAGGAAGCAGAAGGUACAGGGA	31.3	20		
UAUAUUUAUGUAGGAUAUGGUAUAUAAAAUAUACCAGAAGGACAUGAGGAUCACCCAUGUAUGAAAUUCCAUAAUAAGCGUGUA	12.2	13.8		
GGCAUGCAAAUAAAACAUGAGGAUCACCCAUGUGAGUCUCAUGAGGAUAUGCAGGUCAAAGACUUGCAGAAGGCAUGGCGUGCC			1950	132
AGAUGACAAUGUCAUCUUCGACGGACAUGAGGAUCACCCAUGUAGGAUAUGCUACUCAAAGAGUAGCAGAAGGACAUGUGUCUU	22.2	74.8		
CAGUAUUGAGGAUAUACAUGAGGAUCACCCAUGUGUUCCAGCUAGGAAACUAGCAAAAGUAGAAGGCAGUACUG	21.6	186		
GGUUGGCGAGGAUAUACAUGAGGAUCACCCAUGUGGUCCUGCGGUGGUCUCGCCCUUUGUAGAAGGCGCGGGUC	35.7	30.6		
CGAUAUUAUGUCAGGAUAUACAUUGCGAAAGCAAUGUAGAAGGGACAUGAGGAUCACCCAUGUCCUAACUAUCG	12.5	14.2		
AACGUGUGAGGAUAUUAGUUGUACGUCAAUAGACGUAUAAGUGAGAAGGCACAUGAGGAUCACCCAUGUUCCUG	23.9	195		
AGAGACCUCACAGGAUAUGCUGGACUUUGUCCAGCAGAAGGGUGAAAACAUGAGGAUCACCCAUGUAUGGUCUCCAAAUUUAAG			182	13.5
UGAGCCUCGUGAGGAUAUACAUGAGGAUCACCCAUGUAAUAAAGUGAACGGAGGAAACUCCGAAUGUAGAAGGUACGAGGCUCA	10.1	44.2		
CGCUACUACCAGAAGGACAUGAGGAUCACCCAUGUAGGAUAUGGGUUACACGUUCCUGUGUUAAGUUACUACGCUACGUAUGCG			419	20.2
GGAUAGUGAGGAUAUGCAUACGGUGUAAGUCCCAGAUCGAAACAUGAGGAUCACCCAUGUAGAAGGCGCAAAAC	23.6	75.5		

Sequence	apparent Kd [1] [nM]	apparent Kd [2] [nM]	apparent Kd [3] [nM]	apparent Kd [4] [nM]
GAGCUGUGAGGAUAUACAUGAGGAUCACCCAUGUUAAGGAAGUGGUGUAUAUUUUAGUGUAGAAGGCACUUAUU	121	439		
AUAUAUAUUAGAGGAUAUGUGUUCAUGUUACAUGAGGAUCACCCAUGUUUAGGUUGAUUUAUCUUACAGAAGGCUAUACAAUCA	71.5	76		
UGAGCUUCAGGAUAUAUAUGGCGACCGUGAGGUCGAAGGUUACAUGAGGAUCACCCAUGUAGAAGGGAAGUUCU	34.5	187		
CAUUAAUUCAUUAUAGUUAUUAUACAGGAUAUGUUACAUGAGGAUCACCCAUGUAUUCUUGGUAAACAGAAGGGUAUUUCUAGU	7.48	8.5		
GGCGGUCGGGAGGAUAUUCGGGCUGUUUGGCUUGGAGAAGGCUCGACAUGAGGAUCACCCAUGUUGGUGUUCUU	387	40.8		
GGACGUCACAUUAACAUGAGGAUCACCCAUGUAAAAUAACAUGAGGAUAUGGAUCCUAAUUGGAUCCAGAAGGCAUGGACGUCC			7.66	5.58
AAUUGGAUCCAGAAGGCAUGGACGACCCGUCACAUUAACAUGAGGAUCACCCAUGUCAAAAGACAUGAGGAUAUGGAUCCUAAA			752	31.8
GUGACGAAUGUAGGAUAUGCUGAGGAAUACUCAGCAGAAGGACAUGAGGAUCACCCAUGUACUAUGAGUGAAUAAUAACGUCAC	77.4	881		
GGUUGUCAAAGACAACCAUAACGAACAUGAGGAUCACCCAUGUAGGAUAUGCUUCUCAAAGAGAAGCAGAAGGACAUGUGUCUU	31.8	177		
UUGAAUCGAAACAUGAGGAUCACCCAUGUGUCGUAGGUAGCAUAGGAUAUGUACAUACUGUUGGGAUAGAAGGAUGAUGAUGCU			8.62	7.47
ACAUGAGGAUCACCCAUGUAAUAACAUCGGUUAUACGAAAGUGAGGAUAUCGAUCAGGCAUAUUACGAGAAGGCACAAUAGGGA			41.3	43.2
GCGUCACAAUUAGAACCGAUACGAACAUGAGGAUCACCCAUGUAGGAUAUGCUAGAAGUUGAGUUGCAGAAGGACAUUUAUCGC	11.1	10.6		
GUUUAGUGAGGAUAUGUGGCUUCGAUCGUGCGAGGGCGGCUACAGAAGGCACAUGAGGAUCACCCAUGUUCCUC	155	428		
CUAUGUUAGCAGGAUAUGCCAUUAUUCCUUUACGCAGAAGGGCUUACAUGAGGAUCACCCAUGUUACAUUUCAU	14.1	29.8		
UUAAUCAUGUAGAAGGACGGAUAUUAAGAGUACGUAGGAUAUACAGCAGACAUGAGGAUCACCCAUGUGAACAUGGUACAUAGG	180	55		
UUAUACGUUGAGGAUAUGUCAGUUAGUAUAUUUACAGAAGGCGAUACAUGAGGAUCACCCAUGUUUAUGGGCAU	213	149		
CUUUUGUGAGGAUAUCAGUAGUAAAAAAUUAAAAUUACUACUGAGAAGGCACAUGAGGAUCACCCAUGUUCCUC	40.1	284		
AGUGUCAUCGAGAAGGCCUCAACAUGAGGAUCACCCAUGUUGCAAAAUGGGAGGAUAUCGAAAAUACAGCUACGUUUCGUAGCA			21.9	5.3
GCUGACGAUGUAGGAUAUCUCGACGAUAAGUCGAGAGAAGGACAUGAGGAUCACCCAUGUAAACUCACGUCAGCGAGGAAACUC	16.1	17.2		
AGAAACUACGAGAAGGACAUGUGGUCCUUCAAAAACAUGAGGAUCACCCAUGUAGGAUAUCGUAGUUUCAGGAUCGUGAGAUCA	37.6	22.8		
AGUGGCCGAGGAUAUACGGACGUGUCGCCGGGUGUCGUGGGACAUGAGGAUCACCCAUGUAGAAGGUGGUUGUU	170	219		
CGCACUUAGCGAGGAUAUGUUAAACAUGAGGAUCACCCAUGUGAUUUAGUAUCAAUAUUAGUGAAACAGAAGGCGCUUAGUGCG	14	13.2		
GGGUACAUCGGAGGAUAUUAUGUAAAUACAUGAGGAUCACCCAUGUCGAUGGAGACAUCGGAGAUUGAGAAGGCCGAUGUACCG			119	8.94
GGAUAGGACAGAGGAUAUACGUGCUAGAGAUACUAGCAAAAUUUCCUGACAUGAGGAUCACCCAUGUAGAAGGCUGUCCUAUCG	7.22	15.5		
CCGGUGGCGCUAGUGGUGACUGCACAGGAUAUAGCGCUCACAUGAGGAUCACCCAUGUAAGGACGCUAGAAGGGUGAAAGUAUA			59.9	19.9
GUGUACAGAGGAUAUACAUAAGCUAGGAAACUAGCAUCCUCACAUGAGGAUCACCCAUGUAGAAGGCUGUACAC	305	19.6		
AUGAUUAUAUUAUACAUGAGGAUCACCCAUGUUAUAAGUCAUGAGGAUAUGGUAUUGUAGUUUUUCCAGAAGGCAUUUAACUUA			7.91	5.47
